# Measured values as given in ChEMBL document CHEMBL1124756, “The discovery of potent nonpeptide angiotensin II receptor antagonists: a new class of potent antihypertensives” (J Med Chem, 1990).
# What was measured:
# Angiotensin II receptor [1] = molecular target: T1, Angiotensin II receptor (Rattus norvegicus, UniProt P29089+P25095+P35351); assay: Inhibitory concentration that gave 50 percent displacement of specific binding of [3H]AII (2 nM) to Angiotensin II receptor; assay type: protein assay
# T1 sequence (P29089 whole entry): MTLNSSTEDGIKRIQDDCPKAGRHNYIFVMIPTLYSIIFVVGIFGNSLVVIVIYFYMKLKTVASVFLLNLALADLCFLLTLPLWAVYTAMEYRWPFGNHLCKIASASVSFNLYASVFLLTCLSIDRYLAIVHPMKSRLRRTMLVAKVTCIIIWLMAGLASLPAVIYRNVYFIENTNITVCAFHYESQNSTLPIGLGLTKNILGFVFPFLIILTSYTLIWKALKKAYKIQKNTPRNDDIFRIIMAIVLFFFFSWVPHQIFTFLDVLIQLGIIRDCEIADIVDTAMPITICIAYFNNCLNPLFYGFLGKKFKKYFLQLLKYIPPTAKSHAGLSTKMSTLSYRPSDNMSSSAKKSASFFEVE
# T1 sequence (P25095 whole entry): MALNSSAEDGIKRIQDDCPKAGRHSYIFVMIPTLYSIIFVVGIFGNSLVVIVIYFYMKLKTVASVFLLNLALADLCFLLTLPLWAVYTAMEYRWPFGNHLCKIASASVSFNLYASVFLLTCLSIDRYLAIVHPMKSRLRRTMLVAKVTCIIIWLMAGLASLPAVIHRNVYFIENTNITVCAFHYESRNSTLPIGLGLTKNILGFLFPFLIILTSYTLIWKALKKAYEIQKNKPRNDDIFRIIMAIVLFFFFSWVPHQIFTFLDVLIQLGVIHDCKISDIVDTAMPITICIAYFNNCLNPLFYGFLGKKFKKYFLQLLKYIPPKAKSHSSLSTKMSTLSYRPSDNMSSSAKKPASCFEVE
# T1 sequence (P35351 whole entry): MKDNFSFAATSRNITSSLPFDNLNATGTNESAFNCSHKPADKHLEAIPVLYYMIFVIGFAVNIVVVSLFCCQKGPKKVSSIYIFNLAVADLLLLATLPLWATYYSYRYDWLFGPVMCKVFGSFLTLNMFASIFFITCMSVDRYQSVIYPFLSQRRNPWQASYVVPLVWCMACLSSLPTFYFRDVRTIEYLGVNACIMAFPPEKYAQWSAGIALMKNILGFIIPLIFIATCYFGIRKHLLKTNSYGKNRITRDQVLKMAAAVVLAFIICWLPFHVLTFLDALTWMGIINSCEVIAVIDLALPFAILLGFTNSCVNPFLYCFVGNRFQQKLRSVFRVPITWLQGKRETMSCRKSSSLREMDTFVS
# Procedure, shortened: (§1)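 Rat adrenal cortical microsomes from male Sprague–Dawley rats, resuspended in 50 mM Tris pH 7.2, 5 mM MgCl2, 0.25% BSA. Membranes (0.02–0.03 mg protein) incubated with [3H]AII 2 nM plus varying inhibitor concentrations, 60 min at 25 °C with shaking. Glass-fiber filtration, scintillation counting, duplicates. Nonspecific binding defined with 1 μM unlabeled AII. IC50 taken from linear portion of displacement curve.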
# [2] = Dissociation constant (pKa); assay type: physicochemical
# Angiotensin II receptor [3] = molecular target: T1, Angiotensin II receptor; assay: Inhibitory concentration that gave 50 percent displacement of specific binding of [3H]AII (2 nM) to Angiotensin ll receptor; assay type: protein assay; procedure, shortened: as §1
IC50 (Angiotensin II receptor [1]) [µM],pKa [2],IC50 (Angiotensin II receptor [3]) [µM],Compound
0.5,4.5,–,CCCCc1nc(Cl)c(CC(=O)OC)n1Cc1ccc(NC(=O)c2ccccc2NS(=O)(=O)C(F)(F)F)cc1
0.08,–,–,CCCCc1nc(Cl)c(CC(=O)OC)n1Cc1ccc(NC(=O)c2c(OC)cccc2C(=O)O)cc1
6.1,–,–,CCCCc1nc(Cl)c(COC)n1Cc1ccc(C(=O)N[C@H](Cc2ccccc2)C(=O)O)cc1
27,9.5,–,CCCCc1nc(Cl)c(CC(=O)OC)n1Cc1ccc(NC(=O)C(F)(F)F)cc1
2.7,4.5,–,CCCCc1nc(Cl)c(CC(=O)OC)n1Cc1ccc(N(Cc2ccccc2)C(=O)c2ccccc2NS(=O)(=O)C(F)(F)F)cc1
2.3,8.9,–,CCCCc1nc(Cl)c(CC(=O)OC)n1Cc1ccc(NC(=O)c2ccccc2NS(C)(=O)=O)cc1
1.3,–,–,CCCCc1nc(Cl)c(CC(=O)OC)n1Cc1ccc(NC(=O)c2cccc(NS(=O)(=O)C(F)(F)F)c2)cc1
2.8,–,–,CCCCc1nc(Cl)c(COC)n1Cc1ccc(NC(=O)CC(C(=O)O)c2ccccc2)cc1 (configuration not stated)
5.9,4.5,–,CCCCc1nc(Cl)c(CC(=O)OC)n1Cc1ccc(NC(=O)c2cc(Cl)ccc2NS(=O)(=O)C(F)(F)F)cc1
> 30,4.3,–,CCCCc1nc(Cl)c(CC(=O)OC)n1Cc1ccc(NC(=O)c2cc([N+](=O)[O-])cc([N+](=O)[O-])c2O)cc1
8,–,–,CCCCc1nc(Cl)c(COC)n1Cc1ccc(C(=O)Nc2ccccc2C(=O)O)cc1
0.4,–,–,CCCCc1nc(Cl)c(CC(=O)OC)n1Cc1ccc(NC(=O)c2cccc([N+](=O)[O-])c2C(=O)O)cc1
40,4.5,–,CCCCc1nc(Cl)c(CC(=O)OC)n1Cc1ccc(NC(=O)c2cc(Br)ccc2NS(=O)(=O)C(F)(F)F)cc1
0.42,–,–,CCCCc1nc(CC(=O)OC)c(Cl)n1Cc1ccc(NC(=O)c2ccccc2C(=O)O)cc1
100,–,–,CCCCc1nc(Cl)c(CO)n1Cc1ccc(OC)cc1
11,–,–,CCCCc1nc(Cl)c(CC(=O)OC)n1Cc1ccc(NC(=O)/C=C\C(=O)O)cc1
3.4,4.5,–,CCCCc1nc(Cl)c(CC(=O)OC)n1Cc1ccc(NC(=O)c2cc(I)ccc2NS(=O)(=O)C(F)(F)F)cc1
0.19,4.5,–,CCCCc1nc(Cl)c(CC(=O)OC)n1Cc1ccc(NC(=O)c2cccc(C)c2NS(=O)(=O)C(F)(F)F)cc1
3.1,–,–,CCCCc1nc(Cl)c(CC(=O)OC)n1Cc1ccc(N2C(=O)c3ccccc3C2=O)cc1

IC50 (Angiotensin II receptor [1]) [µM],pKa [2],IC50 (Angiotensin II receptor [3]) [µM],Compound
> 100,–,–,CCCCc1nc(Cl)c(CC(=O)OC)n1Cc1ccccc1NC(=O)c1ccccc1NS(=O)(=O)C(F)(F)F
40,–,–,CCCCc1nc(Cl)c(CC(=O)OC)n1Cc1ccc(NCc2ccccc2)cc1
0.57,–,–,CCCCc1nc(Cl)c(COC)n1Cc1ccc(C(=O)Nc2ccccc2-c2nn[nH]n2)cc1
100,–,–,CCCCc1nc(Cl)c(CC(=O)OC)n1Cc1ccc([N+](=O)[O-])cc1
0.032,–,–,CCCCc1nc(Cl)c(CC(=O)OC)n1Cc1ccc(NC(=O)c2c(C)cccc2C(=O)O)cc1
5.8,–,–,CCCCc1nc(Cl)c(CC(=O)OC)n1Cc1ccc(NC(=O)c2cc3ccccc3cc2C(=O)O)cc1
7.5,–,–,CCCCc1nc(Cl)c(COC)n1Cc1ccc(NC(=O)C(CC(=O)O)c2ccccc2)cc1 (configuration not stated)
0.19,–,–,CCCCc1nc(Cl)c(CC(=O)OC)n1Cc1ccc(NC(=O)c2ccccc2-c2ccccc2C(=O)O)cc1
100,–,–,CCCCc1nc(Cl)c(CC(=O)OC)n1Cc1ccc(N)cc1
0.38,–,–,CCCCc1nc(Cl)c(CC(=O)OC)n1Cc1ccc(NC(=O)c2cc(C)ccc2C(=O)O)cc1
84,–,–,CCCCc1nc(Cl)c(CC(=O)OC)n1Cc1ccc(NC(=O)c2ccc(NS(=O)(=O)C(F)(F)F)cc2)cc1
0.5,–,–,CCCCc1nc(Cl)c(COC)n1Cc1ccc(C(=O)Nc2cccc(C)c2C(=O)O)cc1
2.1,4.5,–,CCCCc1nc(Cl)c(CC(=O)OC)n1Cc1ccc(NS(=O)(=O)C(F)(F)F)cc1
100,–,–,CCCCc1nc(Cl)c(CC(=O)OC)n1Cc1ccccc1NC(=O)c1ccccc1C(=O)O
6.9,–,–,CCCCc1nc(Cl)c(CC(=O)OC)n1Cc1ccc(NC(=O)c2ccc([N+](=O)[O-])cc2C(=O)O)cc1
0.81,4.5,–,CCCCc1nc(Cl)c(CC(=O)OC)n1Cc1ccc(NC(=O)c2cc(C)ccc2NS(=O)(=O)C(F)(F)F)cc1
22,–,–,CCCCc1nc(Cl)c(COC)n1Cc1ccc(C(=O)N[C@@H](Cc2ccccc2)C(=O)O)cc1
> 10,–,–,CCCCc1nc(Cl)c(CC(=O)OC)n1Cc1ccc(N2C(=O)C(c3ccccc3)=C(c3ccccc3)C2=O)cc1

# The next lines start with the compound.
Compound,IC50 (Angiotensin II receptor [1]) [µM],pKa [2],IC50 (Angiotensin II receptor [3]) [µM]
C1CCC(NC2CCCCC2)CC1.CCCCc1nc(Cl)c(CC(=O)OC)n1Cc1ccc(NC(=O)c2c(Cl)ccc(Cl)c2C(=O)O)cc1,0.018,–,–
CCCCc1nc(Cl)c(CO)n1Cc1ccc(C=O)cc1,28,–,–
CCc1nccn1Cc1ccc(NC(=O)c2ccccc2C(=O)O)cc1,–,–,8.5
CCCCc1nc(Cl)c(CC(=O)O)n1Cc1ccccc1[N+](=O)[O-],15,–,–
CCCCc1nc(Cl)c(COC)n1Cc1ccc(N(C)C(=O)c2c(Cl)ccc(Cl)c2C(=O)O)cc1,5.7,–,–
CCCCc1nc(CC(=O)O)c(Cl)n1Cc1ccc(C(=O)O)cc1,19,–,–
COc1ccc(Cc2nccn2Cc2ccc(NC(=O)c3ccccc3C(=O)O)cc2)cc1,–,–,2.5
CCCCc1nc(Cl)c(CO)n1Cc1ccc(/C=N/O)cc1,> 100,–,–
CCCCCc1nccn1Cc1ccc(NC(=O)c2ccccc2C(=O)O)cc1,–,–,0.24
CCCCc1nc(Cl)c(CC(=O)O)n1Cc1cccc(C(=O)O)c1,100,–,–
CCCCc1nc(Cl)c(CC(=O)O)n1Cc1ccccc1C(=O)O,38,–,–
O=C(O)c1ccccc1C(=O)Nc1ccc(Cn2ccnc2)cc1,–,–,100
CCCCc1nc(Cl)c(COC(C)=O)n1Cc1ccc(C(=O)O)cc1,5.3,–,–
O=C(O)c1ccccc1C(=O)Nc1ccc(Cn2cncc2CO)cc1,–,–,> 100
CCCCc1nc(CO)c(Cl)n1Cc1ccc(C(=O)O)cc1,100,–,–
CCCCCCc1nccn1Cc1ccc(NC(=O)c2ccccc2C(=O)O)cc1,–,–,0.35

Compound,IC50 (Angiotensin II receptor [1]) [µM],pKa [2],IC50 (Angiotensin II receptor [3]) [µM]
CCCCc1nc(Cl)c(COC)n1Cc1ccc(C(=O)N2CCC[C@H]2C(=O)O)cc1,6.4,–,–
Cc1nccn1Cc1ccc(NC(=O)c2ccccc2C(=O)O)cc1,–,–,100
CCCCc1nc(Cl)c(Cc2nnn[nH]2)n1Cc1cccc(-c2nnn[nH]2)c1,3.8,–,–
CCCCCCCc1nccn1Cc1ccc(NC(=O)c2ccccc2C(=O)O)cc1,1.1,–,–
O=C(O)c1ccccc1C(=O)Nc1ccc(Cn2ccnc2CC2CCCCC2)cc1,–,–,2.8
CCCCc1nc(Cl)c(COC)n1Cc1ccc(C(=O)N2CCC[C@@H]2C(=O)O)cc1,120,–,–
CCCCc1nc(Cl)c(Cc2nnn[nH]2)n1Cc1ccc(-c2nnn[nH]2)cc1,1.2,4,–
CC(C)c1nccn1Cc1ccc(NC(=O)c2ccccc2C(=O)O)cc1,–,–,12
O=C(O)c1ccccc1C(=O)Nc1ccc(Cn2ccnc2CCc2ccccc2)cc1,–,–,9.4
CCCCc1nc(Cl)c(CC(=O)O)n1Cc1ccc(CC(=O)O)cc1,13,–,–
CCCc1nccn1Cc1ccc(NC(=O)c2ccccc2C(=O)O)cc1,–,–,3.7
CCCCc1nccn1Cc1ccc(NC(=O)c2ccccc2C(=O)O)cc1,–,–,0.62
O=C(O)c1ccccc1C(=O)Nc1ccc(Cn2c(CCCc3ccccc3)nc(Cl)c2CO)cc1,80,–,–
CCCCc1nc(Cl)c(CC(=O)OC)n1Cc1ccc(NC(=O)C2CCCCC2NS(=O)(=O)C(F)(F)F)cc1 (stereo in doubt; 50),3.9,7.6,–
CCCCc1nc(Cl)c(CC(=O)OC)n1Cc1ccc(NC(=O)C2CCCCC2NS(=O)(=O)C(F)(F)F)cc1 (stereo in doubt; 51),4.5,7.6,–
